“Also recorded” adds a separate entry of the source. Marks after values point to notes of the source that are not given here.
Legend:
[1] = system: vascular smooth muscle cells; details: via inhibition of Ras/MAPK signal pathway; cited from earlier work
rat neutrophils = details: through suppression of Akt and PLD activation; cited from earlier work
WEHI-3 cells = assay: MTT viability assay in WEHI-3 cells; type: cell-based, murine
In short: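 WEHI-3 murine myelomonocytic cells were grown in RPMI-1640 with 10% FBS, 2 mM L-glutamine, penicillin and streptomycin at 37°C, 5% CO2. About 2×10^4 cells/well were plated for 24 h. Test compound in DMSO was added at final 0.78–25 μM, with 0.1% DMSO as control. After 24 h, viability was read by MTT across three separate experiments.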

[2] = Cytotoxicity on normal human PBMCs; type: cell-based; details: normal human peripheral blood mononuclear cells (PBMCs)
WEHI-3 cell allograft = assay: BALB/c mouse WEHI-3 allograft leukemia model; type: in vivo, BALB/c mice
In short: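 30 BALB/c mice (6 weeks, 22–25 g) in five groups: 2-glycofurol vehicle; 1×10^7 WEHI-3 cells i.v.; test compound 100 mg/kg/day i.v. for 7 days; cells plus compound; or cells, then compound for 7 days. Weighed every 7 days; killed with CO2 at day 28, spleen and liver weighed. Blood leukocytes were red-cell-lysed, stained, and read by flow cytometry for surface markers including CD11b and CD45.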

[3] = Safety evaluation in BALB/c mice; type: in vivo; details: for BUN (blood urea nitrogen) / Body weight / Liver weight / Spleen weight / sGOT (serum glutamic-oxaloacetic transaminase) / sGPT (serum glutamic-pyruvic transaminase) / ALB (albumin) / LDH (lactate dehydrogenase) / PRO (total protein): mean ± SD, n=6; for ALB (albumin) / LDH (lactate dehydrogenase) / PRO (total protein): blood
In short: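 30 BALB/c mice in five groups received i.v. PBS, 2-glycofurol solvent, or test compound at 5, 50 or 100 mg/kg/day for 7 days. Mice were killed with CO2 at day 7. Body, liver and spleen weights were recorded. Blood was assayed for LDH, albumin, total protein, sGPT, sGOT and BUN. Spleen and liver went to histopathology. Groups were compared with controls by Student's t-test.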

HL-60 cells = details: cited from earlier work
[4] = 100 mg/kg, flow cytometry, vs leukemia group
[5] = 5 mg/kg i.v. once daily for 7 days
[6] = 50 mg/kg i.v. once daily for 7 days
[7] = 100 mg/kg i.v. once daily for 7 days

O=Cc1ccccc1OCc1ccccc1 [2-benzyloxybenzaldehyde]
effect on cell proliferation [1]: exhibited antiproliferative effects | superoxide anion generation (rat neutrophils): inhibits superoxide anion generation

COc1cccc(COc2ccccc2C=O)c1 [CCY-1a-E2, 2-[(3-methoxybenzyl)oxy]benzaldehyde]
IC50 (WEHI-3 cells; Mus musculus, WEHI-3, 24 h, read-out: IC50 (cell viability, MTT)): 5 µM | percentage of viable cells (WEHI-3 cells; WEHI-3 cells, 0.78-25 μM, 24 h, MTT): decreased the percentage of viable cells in a concentration-dependent manner | IC50 [2]: > 20 µM | level of CD11b on leukocytes (WEHI-3 cell allograft; [4]): significantly decreased | level of CD45 on leukocytes (WEHI-3 cell allograft; [4]): significantly decreased | Liver weight (WEHI-3 cell allograft; 100 mg/kg/day i.v. 7 days, day 28): significantly different; also recorded: inhibited the spleen and liver growth | body weight vs control mice (WEHI-3 cell allograft; CCY-1a-E2 100 mg/kg group (no WEHI-3 cells), i.v. 7 days, up to day 28): not significantly decreased | infiltration of immature myeloblastic cells into the splenic red pulp (histopathology) (WEHI-3 cell allograft; treated leukemic mice vs untreated leukemia group, data not shown): eliminated | BUN (blood urea nitrogen) [3, 5]: 30.33 ± 5.02 mg/dL | Body weight [3, 5]: 28.42±1.13^a g | Liver weight [3, 5]: 4.42±0.47 g/100 g body weight | Spleen weight [3, 5]: 0.35±0.06 g/100 g body weight | sGOT (serum glutamic-oxaloacetic transaminase) [3, 5]: 105.83±22.16 U/l | sGPT (serum glutamic-pyruvic transaminase) [3, 5]: 41.83±8.94 U/l | BUN (blood urea nitrogen) [3, 6]: 26.17 ± 2.42 mg/dL | Body weight [3, 6]: 28.88±1.52^a g | Liver weight [3, 6]: 4.18±0.33 g/100 g body weight | Spleen weight [3, 6]: 0.31±0.06 g/100 g body weight | sGOT (serum glutamic-oxaloacetic transaminase) [3, 6]: 79.98±26.10 U/l | sGPT (serum glutamic-pyruvic transaminase) [3, 6]: 43.92±16.02 U/l | BUN (blood urea nitrogen) [3, 7]: 28.92 ± 2.20 mg/dL | Body weight [3, 7]: 28.90±0.51^a g | Liver weight [3, 7]: 4.17±0.26 g/100 g body weight | Spleen weight [3, 7]: 0.37±0.04 g/100 g body weight | sGOT (serum glutamic-oxaloacetic transaminase) [3, 7]: 115.12±15.08 U/l | sGPT (serum glutamic-pyruvic transaminase) [3, 7]: 41.83±10.02 U/l | sGPT and sGOT levels vs normal range ([3]; 5, 50 and 100 mg/kg i.v. for 7 days): within the normal value range | histopathology of spleen and liver ([3]; 5, 50 and 100 mg/kg, vs vehicle-treated controls, data not shown): No significant microscopic aberrations | ALB (albumin) [3, 5]: 1.58 ± 0.38 g/dL | LDH (lactate dehydrogenase) [3, 5]: 298.00±62.22 U/l | PRO (total protein) [3, 5]: 3.68 ± 0.60 g/dL | ALB (albumin) [3, 6]: 1.73 ± 0.26 g/dL | LDH (lactate dehydrogenase) [3, 6]: 244.83±46.99 U/l | PRO (total protein) [3, 6]: 4.06 ± 0.58 g/dL | ALB (albumin) [3, 7]: 1.84 ± 0.13 g/dL | LDH (lactate dehydrogenase) [3, 7]: 270.83±42.09 U/l | PRO (total protein) [3, 7]: 4.77 ± 0.46 g/dL | apoptosis (HL-60 cells): induced cell apoptosis | cell cycle effect (HL-60 cells): induced G2/M phase arrest | percentage of viable cells (HL-60 cells): decreased the percentage of viable cells

— publication PMC3576184 (Oncology Letters, 2012)
